From PubChem BioAssay
This is a sample that favours compounds with a hit; in the whole collection about 3.6% have one here.
pPAFAH FP inh: inhibitors of human plasma PAF acetylhydrolase (pPAFAH); recombinant pPAFAH, FP-rhodamine probe fluorescence polarization; inhibition, % at 3.39 µM; 330,000 compounds, 1.5% hits; AID 463082;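 active = inhibition above the mean inhibition across the screen plus 3 SD, cut at about 25% in these data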;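 also: inhibitors block binding of the rhodamine activity-based probe so polarization drops; 0% = enzyme with DMSO and 100% = wells lacking pPAFAH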
VIM-2 inhibitor: inhibitors of Pseudomonas aeruginosa VIM-2 metallo-beta-lactamase | 290,000 compounds, 0.89% hits | AID 1527 | purified VIM-2, nitrocefin hydrolysis, epi-absorbance fluorescence | inhibition, % at 5.6 µM;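 active = inhibition above the mean of all tested compounds plus 3 SD, cutoff set per screening run, cut at about 7.5% in these data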;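 also: red hydrolysis product quenches plate fluorescence so inhibitors raise well fluorescence; 0% = enzyme with DMSO and 100% = DMSO without enzyme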
IMP-1 inhibitor: inhibitors of Pseudomonas aeruginosa IMP-1 metallo-beta-lactamase; AID 1556; inhibition, % at 5.6 µM; purified IMP-1, nitrocefin hydrolysis, epi-absorbance fluorescence; 290,000 compounds, 0.45% hits;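 active = inhibition above the mean plus 3 SD of all compounds in the same screening run, cut at about 4.5% in these data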;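 also: 0% = IMP-1 with DMSO and 100% = DMSO wells lacking enzyme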
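System: Purified recombinant IMP-1 metallo-beta-lactamase enzyme | Measured by: Fluorescence quenching readout, ex 480/em 530 nm | Replication: Singlicate | Incubation: 15 min preincubation plus 25 min reaction at 25 °C | Evaluation: Percent inhibition from optical density relative to buffer-blank wells | Benchmarks: DMSO with and without IMP-1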
PAFAH1B2 FP inh: inhibitors of human PAFAH1B2. P68402. recombinant PAFAH1B2, FP-rhodamine activity probe, fluorescence polarization. inhibition, % at 3.39 µM. 340,000 compounds, 1.2% hits;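 active = inhibition above the mean of all tested compounds plus 3 SD, cut at about 24% in these data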;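 also: 0% = enzyme with DMSO and 100% = wells lacking PAFAH1B2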
Target sequence (P68402 whole entry, looked up): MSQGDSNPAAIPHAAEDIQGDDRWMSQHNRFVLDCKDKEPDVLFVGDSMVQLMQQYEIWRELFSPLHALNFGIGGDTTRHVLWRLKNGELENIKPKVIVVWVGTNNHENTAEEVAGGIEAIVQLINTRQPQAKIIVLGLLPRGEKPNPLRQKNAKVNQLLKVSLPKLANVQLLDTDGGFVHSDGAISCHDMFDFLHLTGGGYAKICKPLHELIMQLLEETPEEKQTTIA
PAFAH2 FP inh: PAFAH2 (human) inhibition | inhibition, % at 3.39 µM | recombinant PAFAH2, FP-rhodamine activity probe, fluorescence polarization | 340,000 compounds, 0.99% hits | Q99487;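 active = inhibition above the mean over all tested compounds plus 3 SD, cut at about 30% in these data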;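 also: inhibitors block probe labeling of enzyme so polarization drops; 0% = enzyme with DMSO and 100% = wells lacking PAFAH2 protein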
PAFAH1B3 FP inh: blocks human PAF acetylhydrolase 1B catalytic subunit 3. Q15102. recombinant PAFAH1B3, FP-rhodamine probe, fluorescence polarization. inhibition, % at 3.39 µM. 340,000 compounds, 0.28% hits. AID 492972;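 active = inhibition above the screen-wide average of all tested compounds plus 3 SD, cut at about 25% in these data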;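 also: 0% = enzyme with DMSO only and 100% = wells lacking PAFAH1B3 protein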
Target sequence (Q15102 whole entry, looked up): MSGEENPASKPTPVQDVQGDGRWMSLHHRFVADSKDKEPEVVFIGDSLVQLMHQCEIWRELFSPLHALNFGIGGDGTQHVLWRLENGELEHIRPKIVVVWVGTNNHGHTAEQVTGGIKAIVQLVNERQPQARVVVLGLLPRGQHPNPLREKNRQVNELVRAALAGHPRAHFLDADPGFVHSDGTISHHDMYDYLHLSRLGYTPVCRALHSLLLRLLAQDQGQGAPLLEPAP
pPAFAH FP conf: pPAFAH (human) inhibition, confirmed; AID 463230; recombinant pPAFAH, FP-Rh probe fluorescence polarization; inhibition, % at 3.39 µM; 2,300 compounds, 72% hits; shares compounds with pPAFAH FP inh;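 active = mean inhibition of the triplicate above the hit cutoff set for the earlier primary screen, cut at about 25% in these data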;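 also: 0% = enzyme with DMSO and 100% = wells lacking pPAFAH enzyme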
An asterisk follows results filed as active.

What do the screens show for `O=C1N/C(=N\S(=O)(=O)c2ccccc2)S/C1=C\c1cc([N+](=O)[O-])ccc1O`?
pPAFAH FP inh: 40.8*; VIM-2 inhibitor: -3.1; IMP-1 inhibitor: 1.2; PAFAH1B2 FP inh: 38.4*; PAFAH2 FP inh: 30.6*; PAFAH1B3 FP inh: 42.9*; pPAFAH FP conf: 48.8*

How did CCc1cc2c(cc3c(=O)n(CC(=O)N4CCN(c5ccccn5)CC4)nc(CC)n32)s1 do in these assays?
pPAFAH FP inh: 4.3; VIM-2 inhibitor: -0.6; IMP-1 inhibitor: 1.7; PAFAH1B2 FP inh: -0.2; PAFAH2 FP inh: -5.4; PAFAH1B3 FP inh: 4.8

How did CCc1c(C2(O)CCCCC2)[nH]c2cnccc12 do in these assays?
pPAFAH FP inh: 2.1; PAFAH1B2 FP inh: 2.2; PAFAH2 FP inh: 4.1; PAFAH1B3 FP inh: 4.2

What do the screens show for `CCSc1nnc(NC(=O)c2cccc(S(=O)(=O)N(C)c3ccccc3)c2)s1`?
pPAFAH FP inh: 0.9; VIM-2 inhibitor: -3.1; IMP-1 inhibitor: -1.9; PAFAH1B2 FP inh: 7.6; PAFAH2 FP inh: -3.1; PAFAH1B3 FP inh: -2.2

What do the screens show for `Cc1cc(=O)n2[nH]c(-c3ccsc3-n3c(C)ccc3C)cc2n1`?
pPAFAH FP inh: 42.2*; VIM-2 inhibitor: 1.1; IMP-1 inhibitor: 1.0; PAFAH1B2 FP inh: 8.9; PAFAH2 FP inh: 39.7*; PAFAH1B3 FP inh: 10.3; pPAFAH FP conf: 10.7

Results for Cc1cn(CC(=O)NCCCn2ccnc2)c(=O)[nH]c1=O ?
PAFAH1B2 FP inh: 2.4; PAFAH2 FP inh: -2.4; PAFAH1B3 FP inh: 4.2

What do the screens show for `CCN(C(=O)COC(=O)C(c1ccccc1)c1ccccc1)c1c(N)n(Cc2ccccc2)c(=O)[nH]c1=O`?
PAFAH1B2 FP inh: 3.5; PAFAH2 FP inh: 5.2; PAFAH1B3 FP inh: 7.6

Results for NN1C(=O)/C(=C\c2ccco2)SC1=S ?
pPAFAH FP inh: 41.6*; VIM-2 inhibitor: -3.5; IMP-1 inhibitor: -2.2; pPAFAH FP conf: 1.7

How did COc1ccc(N(CC(=O)Nc2cc(C)ccc2OC)S(=O)(=O)c2c(C)noc2C)cc1 do in these assays?
pPAFAH FP inh: 44.7*; VIM-2 inhibitor: -3.8; IMP-1 inhibitor: -3.2; PAFAH1B2 FP inh: -0.4; PAFAH2 FP inh: 0.8; PAFAH1B3 FP inh: 3.9; pPAFAH FP conf: 7.9

Results for COc1ccc(/C=N\NC(=O)c2cc(O)c(O)c(O)c2)cc1COc1ccc(C(=O)OCC(C)C)cc1 ?
pPAFAH FP inh: 85.4*; VIM-2 inhibitor: -0.1; IMP-1 inhibitor: -2.3; PAFAH1B2 FP inh: 13.2; PAFAH2 FP inh: 30.6*; PAFAH1B3 FP inh: 26.3*; pPAFAH FP conf: 87.5*

What do the screens show for `Cc1ccc(N2C(=O)c3cccc4c([N+](=O)[O-])ccc(c34)C2=O)c2cccnc12`?
pPAFAH FP inh: -1.6; VIM-2 inhibitor: -1.4; IMP-1 inhibitor: -3.0; PAFAH1B2 FP inh: 7.0; PAFAH2 FP inh: 0.9; PAFAH1B3 FP inh: 24.0

How did CCOC(=O)c1c(C)[nH]c(C(=O)OCC(=O)Nc2cccnc2Cl)c1C do in these assays?
pPAFAH FP inh: 3.6; PAFAH1B2 FP inh: 2.1; PAFAH2 FP inh: 1.8; PAFAH1B3 FP inh: 8.4

What do the screens show for `CC1CCC/C(=C\Nc2ccc(O)cc2)C1=O` (configuration not stated)?
pPAFAH FP inh: 34.5*; VIM-2 inhibitor: -2.2; IMP-1 inhibitor: -2.9; PAFAH1B2 FP inh: -0.3; PAFAH2 FP inh: -2.1; PAFAH1B3 FP inh: 1.5; pPAFAH FP conf: 2.8

Results for Cc1nn2c(NCCOCCO)c3c(nc2c1-c1ccccc1)CCC3 ?
pPAFAH FP inh: -2.0; VIM-2 inhibitor: 3.5; IMP-1 inhibitor: -2.6; PAFAH1B2 FP inh: 4.6; PAFAH2 FP inh: -2.7; PAFAH1B3 FP inh: 4.7

What do the screens show for `Cc1cc(-c2csc(N)n2)c(C)n1C`?
pPAFAH FP inh: 16.3; VIM-2 inhibitor: -1.2; IMP-1 inhibitor: -3.6; PAFAH1B2 FP inh: 6.9; PAFAH2 FP inh: 6.0; PAFAH1B3 FP inh: 5.8

How did CN(C)c1ccc(C(=O)OCC(=O)NCCC2=CCCCC2)cc1 do in these assays?
pPAFAH FP inh: 37.7*; VIM-2 inhibitor: -2.5; IMP-1 inhibitor: -1.5; PAFAH1B2 FP inh: 0.7; PAFAH2 FP inh: 79.6*; PAFAH1B3 FP inh: -1.4; pPAFAH FP conf: 24.2
